Results reported in ChEMBL document CHEMBL2021903, “3-Deoxy-3,4-dehydro analogs of XM462. Preparation and activity on sphingolipid metabolism and cell fate” (Bioorg Med Chem, 2012).
The source made the active and inactive calls. The rule behind the calls is not given here.

How the values were obtained:
[1] = molecular target: Neutral ceramidase (Homo sapiens) (UniProt Q9NR71); experiment: Inhibition of nCDase using CerC12NBD as substrate after 1 hr by HPLC-FD analysis
Method in brief: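 Moh. pAS cells transfected to overexpress neutral ceramidase. Lysates (sonicated in 1 mM Tris–HCl, 0.1 mM EDTA, pH 7.5) incubated 1 h, 37 °C, with 5 µM CerC12NBD in 25 mM Tris–HCl pH 7.5, 1% sodium cholate, ±50 µM compound. Intact cells treated 4 h with 50 µM compound before lysis and assay. Read-out HPLC-fluorescence.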

Acid ceramidase [2] = molecular target: T1, Acid ceramidase (Homo sapiens, UniProt Q13510); experiment: Inhibition of aCDase using RBM14C12 as substrate after 1 hr by HPLC-FD analysis
T1 sequence (Q13510 whole entry): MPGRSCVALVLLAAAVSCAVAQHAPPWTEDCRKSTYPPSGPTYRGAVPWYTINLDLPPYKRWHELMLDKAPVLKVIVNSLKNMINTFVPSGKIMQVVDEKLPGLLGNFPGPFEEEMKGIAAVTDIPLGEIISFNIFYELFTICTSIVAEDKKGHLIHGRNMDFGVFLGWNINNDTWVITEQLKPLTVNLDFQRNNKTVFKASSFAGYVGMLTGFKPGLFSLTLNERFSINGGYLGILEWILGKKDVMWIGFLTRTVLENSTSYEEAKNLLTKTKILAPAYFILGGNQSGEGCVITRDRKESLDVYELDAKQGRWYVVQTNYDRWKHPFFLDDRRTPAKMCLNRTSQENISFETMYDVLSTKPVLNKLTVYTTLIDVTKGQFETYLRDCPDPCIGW

Acid ceramidase [3] = molecular target: T1, Acid ceramidase; experiment: Inhibition of aCDase in Moh.pAS AcCer10X cells using RBM14C12 as substrate after 1 hr by HPLC-FD analysis; assay type: cell-based
[4] = molecular target: T2, Sphingolipid delta(4)-desaturase DES1 (Homo sapiens) (UniProt O15121); experiment: Inhibition of Des1 in human A549 cells assessed as formation of CerC6NBD from dhCerC6NBD at =>100 uM after 4 hrs by HPLC-FD analysis; assay type: cell-based
T2 sequence (whole entry): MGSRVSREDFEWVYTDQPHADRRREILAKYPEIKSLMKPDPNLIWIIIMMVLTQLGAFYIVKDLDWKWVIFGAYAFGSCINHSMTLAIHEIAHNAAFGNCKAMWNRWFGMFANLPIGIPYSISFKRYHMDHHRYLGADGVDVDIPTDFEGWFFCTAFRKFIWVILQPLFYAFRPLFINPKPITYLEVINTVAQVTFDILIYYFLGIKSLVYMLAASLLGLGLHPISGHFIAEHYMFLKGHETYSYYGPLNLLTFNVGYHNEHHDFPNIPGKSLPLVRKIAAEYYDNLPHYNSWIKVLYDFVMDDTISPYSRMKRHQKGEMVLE
Method in brief: (§1)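 Des1 activity in A549 and HCT116 cells: intact cells seeded 2×10⁵/well and incubated 4 h with dhCerC6NBD and compound. Dose–response used cell lysates incubated 4 h with 10 µM dhCerC6NBD plus graded compound. CerC6NBD measured by HPLC with fluorescence detection. IC50 from sigmoidal variable-slope regression; mean ± SD, three experiments in triplicate.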

[5] = molecular target: T2, Sphingolipid delta(4)-desaturase DES1 (Homo sapiens); experiment: Inhibition of Des1 in human HCT116 cells assessed as formation of CerC6NBD from dhCerC6NBD at =>100 uM after 4 hrs by HPLC-FD analysis; assay type: cell-based; conditions: HCT-116; method in brief: as §1
HCT-116 [6] = experiment: Effect on sphingolipidome in human HCT116 cells assessed as increase in C18-ceramide per 10^6 cells at 10 uM after 14 hrs by UPLC-TOF analysis relative to control (reference value: 3.9 +/- 0.3 pmol/10^6 cells); assay type: functional
Method in brief: (§2)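 Cells incubated with compound at 10 µM, 24 h (A549) or 14 h (HCT116); lipids then extracted and profiled. Long-chain bases and phosphates were read by LC-MS/MS (positive electrospray, selected reaction monitoring, C17-dihydrosphingosine and C17-dihydrosphingosine-1-phosphate transitions monitored). Amounts expressed as pmol per 10⁶ cells. Mean ± SD of triplicates; unpaired two-tailed t-test versus control.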

HCT-116 [7] = experiment: Effect on sphingolipidome in human HCT116 cells assessed as reduction in glucosylceramides per 10^6 cells at 10 uM after 14 hrs by UPLC-TOF analysis relative to control; assay type: functional, cell-based; method in brief: as §2
HCT-116 [8] = experiment: Effect on sphingolipidome in human HCT116 cells assessed as dihydrosphingosine-1-phosphate level per 10^6 cells at 10 uM after 14 hrs […] relative to control; assay type: functional, cell-based
A549 [9] = experiment: Effect on sphingolipidome in human A549 cells assessed as increase in C18-ceramide per 10^6 cells at 10 uM after 24 hrs by UPLC-TOF analysis (reference value: 4.8 +/- 0.5 pmol/10^6 cells); assay type: functional; method in brief: as §2
HCT-116 [10] = experiment: Effect on sphingolipidome in human HCT116 cells assessed as sphingosine-1-phosphate level per 10^6 cells at 10 uM after 14 hrs by UPLC-TOF analysis (reference value: 1.49 +/- 0.70/10^6 cells); assay type: functional; method in brief: as §2
A549 [11] = experiment: Effect on sphingolipidome in human A549 cells assessed as increase in dihydroceramide per 10^6 cells at 10 uM after 24 hrs by UPLC-TOF analysis relative to control; assay type: functional; method in brief: as §2
HCT-116 [12] = experiment: Effect on sphingolipidome in human HCT116 cells assessed as increase in dihydrosphingomyelins per 10^6 cells at 10 uM after 14 hrs by UPLC-TOF analysis relative to control; assay type: functional, cell-based; method in brief: as §2
HCT-116 [13] = experiment: Induction of […] in human HCT116 cells at 20 uM after 14 hrs by Annexin V-propidium iodide staining based flow cytometry; assay type: functional
HCT-116 [14] = experiment: Effect on sphingolipidome in human HCT116 cells assessed as reduction in C16-sphingomyelin per 10^6 cells at 10 uM after 14 hrs by UPLC-TOF analysis relative to control; assay type: functional, cell-based; method in brief: as §2
HCT-116 [15] = experiment: Induction of apoptosis in human HCT116 cells at 15 uM after 14 hrs by Annexin V-propidium iodide staining based flow cytometry; assay type: functional, cell-based
Method in brief: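 HCT116 (clone 40–16) in low-glucose DMEM with 10% FBS and 1% penicillin–streptomycin, seeded 2.5×10⁵ cells/mL. After 24 h, medium replaced with compound-containing medium; ethanol vehicle to controls. After incubation, cells PBS-washed, trypsinized, stained with Annexin V and propidium iodide, analysed by flow cytometry. Mean ± SD, 3 experiments in triplicate.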

HCT-116 [16] = experiment: Effect on sphingolipidome in human HCT116 cells assessed as increase in dihydroceramide per 10^6 cells at 10 uM after 14 hrs by UPLC-TOF analysis relative to control; assay type: functional; method in brief: as §2
HCT-116 [17] = experiment: Effect on sphingolipidome in human HCT116 cells assessed as reduction in C24-ceramide per 10^6 cells at 10 uM after 14 hrs by UPLC-TOF analysis relative to control; assay type: functional, cell-based; method in brief: as §2
HCT-116 [18] = experiment: Effect on sphingolipidome in human HCT116 cells assessed as increase in glucosyldihydroceramides per 10^6 cells at 10 uM after 14 hrs by UPLC-TOF analysis relative to control; assay type: functional, cell-based; method in brief: as §2
HCT-116 [19] = experiment: Effect on sphingolipidome in human HCT116 cells assessed as reduction in sphingomyelins per 10^6 cells at 10 uM after 14 hrs by UPLC-TOF analysis relative to control; assay type: functional, cell-based; method in brief: as §2

Chain of Neutral ceramidase (Homo sapiens) (Q9NR71 whole entry): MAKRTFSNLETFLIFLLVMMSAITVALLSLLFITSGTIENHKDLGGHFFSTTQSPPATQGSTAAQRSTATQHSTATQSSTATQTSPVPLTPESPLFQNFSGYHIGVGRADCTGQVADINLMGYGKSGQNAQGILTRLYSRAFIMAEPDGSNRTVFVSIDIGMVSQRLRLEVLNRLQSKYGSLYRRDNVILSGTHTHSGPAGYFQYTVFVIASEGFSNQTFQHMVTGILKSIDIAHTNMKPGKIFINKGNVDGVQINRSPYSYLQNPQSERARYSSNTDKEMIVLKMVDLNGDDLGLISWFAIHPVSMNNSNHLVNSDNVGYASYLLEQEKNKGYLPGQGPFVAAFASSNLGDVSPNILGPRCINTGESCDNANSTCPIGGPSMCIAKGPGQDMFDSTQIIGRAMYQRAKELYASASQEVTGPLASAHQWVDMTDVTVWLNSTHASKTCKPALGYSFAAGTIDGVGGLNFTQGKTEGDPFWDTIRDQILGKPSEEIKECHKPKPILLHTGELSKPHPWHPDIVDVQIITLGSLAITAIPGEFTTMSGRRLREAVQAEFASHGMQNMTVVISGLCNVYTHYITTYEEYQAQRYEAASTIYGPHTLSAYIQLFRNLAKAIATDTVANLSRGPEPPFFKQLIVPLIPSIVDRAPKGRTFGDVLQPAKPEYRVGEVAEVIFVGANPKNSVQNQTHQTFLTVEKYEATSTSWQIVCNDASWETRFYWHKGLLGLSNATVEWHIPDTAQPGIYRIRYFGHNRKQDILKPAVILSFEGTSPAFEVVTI

Structure (SMILES)	inhibition [1]	IC50 (Acid ceramidase [2]) [µM]	IC50 (Acid ceramidase [3]) [µM]	inhibition [4] [%]	inhibition [5] [%]	Activity (HCT-116 [6]) [pmol]	Activity (HCT-116 [7])	Activity (HCT-116 [8])	Activity (A549 [9]) [pmol]	Activity (HCT-116 [10]) [pmol]	fold change (FC) (A549 [11])	Activity (HCT-116 [12])	Activity (HCT-116 [13])	Activity (HCT-116 [14])	Activity (HCT-116 [15])	fold change (FC) (HCT-116 [16])	Activity (HCT-116 [17])	Activity (HCT-116 [18])	Activity (HCT-116 [19])
CCCCCCCCCCCCCS/C=C/[C@H](CO)NC(=O)c1ccc(C(C)(C)C)cc1	inactive	315	315	50	50	–	–	–	–	–	–	–	–	–	–	–	–	–	–
CCCCCCCCCCCCCS/C=C/[C@H](CO)NC(=O)C(C)(C)C	inactive	51	51	50	50	10.8	Active	inactive	7	2.17	1.9	Active	inactive	Active	Active	4.5	Active	Active	Active
CCCCCCCCCCCCCS/C=C/[C@H](CO)NC(=O)CCCCCCC	inactive	77	77	–	–	16	Active	inactive	11.5	1.25	3.5	Active	inactive	Active	Active	8.5	Active	Active	Active
